# Screens: PubChem, Broad Institute
# Vif imaging: HIV Vif self-association inhibitors, primary screen, imaging, HEK293T, single point | HEK293T cells, Vif self-association by quenched fluorescence, 24 h | inhibition, % at 7.49 µM | 0.35% of 340,000 active; in the data active = inhibition above about 50%, passing the limit was not always enough
# SR-BI uptake up: activators of SR-BI mediated DiI-HDL uptake, primary screen, ldlA[mSR-BI] CHO cells, DiI fluorescence. 3 h; 100 = double the neutral-control signal. activation, % at 12.5 µM. 0.096% of 320,000 active. AID 504775, 2011;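 active = mean replicate activation of at least 60% and every replicate at or above 60%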;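 note: 0% = median plate neutral-control signal and 100% = twice that signal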
#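 Material: SR-BI-overexpressing, LDLR-lacking CHO cells | Dosing: Single compound concentration, delivered by pin transfer | Probe or stimulus: Labelled HDL, 10 µg/mL | Signal: Bottom-read cell fluorescence after medium removal, ex 550/em 595 nm | Schedule: 3 h, 37 °C | Evaluation: HDL uptake via cellular fluorescence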
# SR-BI DiI inh: inhibitors of SR-BI mediated HDL lipid uptake, primary screen, ldlA[mSR-BI] cells, fluorescence, single point; ldlA[mSR-BI] CHO cells, DiI-HDL uptake fluorescence, 3 h; Scavenger receptor class B member 1 (Mus musculus), Q61009; inhibition, % at 12.5 µM; 0.96% of 320,000 active;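 active = mean replicate inhibition of at least 70% and a set share of replicates each scoring 70 or more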;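 note: 0% = median of neutral control wells and 100% = median of positive control wells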
# Target sequence (Q61009 whole entry, looked up): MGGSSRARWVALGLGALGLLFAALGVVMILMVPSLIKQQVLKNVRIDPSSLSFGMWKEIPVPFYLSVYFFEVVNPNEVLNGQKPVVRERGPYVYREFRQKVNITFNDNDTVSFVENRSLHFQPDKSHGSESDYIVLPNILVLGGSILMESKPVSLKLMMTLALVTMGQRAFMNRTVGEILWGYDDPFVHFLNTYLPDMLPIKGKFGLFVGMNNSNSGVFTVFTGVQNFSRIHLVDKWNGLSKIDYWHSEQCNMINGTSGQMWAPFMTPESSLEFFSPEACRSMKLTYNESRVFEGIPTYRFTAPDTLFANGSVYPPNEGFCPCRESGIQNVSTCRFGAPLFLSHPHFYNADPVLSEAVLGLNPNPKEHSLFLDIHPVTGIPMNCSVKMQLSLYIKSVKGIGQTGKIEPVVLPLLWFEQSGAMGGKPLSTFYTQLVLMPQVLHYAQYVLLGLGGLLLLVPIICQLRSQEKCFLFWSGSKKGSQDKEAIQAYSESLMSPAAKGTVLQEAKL
# Statin myotox sup: suppressors of statin myotoxicity in C2C12 myotubes, primary screen, cell-based, single point, plate reader. 0.78% of 330,000 active. C2C12 myotubes + simvastatin, ATP luminescence, 48 h; scaled: DMSO 0, geranylgeraniol control 100. rescue of ATP level, % at 7.49 µM;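 active = mean ATP rescue above about 67%, or every replicate alone reaching that limit, limit read from the data, passing the limit was not always enough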;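 note: myotubes were challenged with 10 µM simvastatin during compound exposure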
# An asterisk follows results filed as active; i = inactive; ? = inconclusive; · = not tested or not shown. Only some compounds are listed: those with a hit (about 1.7% of all), similar ones and a draw of the others.
SMILES,Vif imaging,SR-BI uptake up,SR-BI DiI inh,Statin myotox sup
Oc1[nH]c2ccccc2c1C=Nc1ccc2c(c1)OCO2,·,-51,51,118*
Cc1nnc2ccc(-c3ccc(NS(=O)(=O)c4ccccc4[N+](=O)[O-])cc3)nn12,76*,7,-7,2
COc1ccc2nc(Nc3ccc4c(c3)OCO4)sc2c1,53*,15,-15,-86
COc1ccc(S(=O)(=O)Nc2ccc3c(c2)C(=O)N([C@@H](C)CO)C[C@H](C)[C@H](CN(C)Cc2ccc(Cl)c(Cl)c2)OCCCC[C@@H](C)O3)cc1,·,·,·,24
O=C(COc1ccc(Cl)cc1)Nc1nnc(S(=O)(=O)N2CCCCCC2)s1,1,20,-20,77*
COCC#Cc1cnc2c(c1)C(=O)N([C@@H](C)CO)C[C@H](C)[C@@H](CN(C)Cc1ccccc1F)O2,·,·,·,22
Cc1c(NC(=O)c2cc(-c3ccccc3)nc3ccccc23)c(=O)n(-c2ccccc2)n1C,18,-77,77*,10
COc1ccc(-c2ccc3n(c2=O)C[C@@H]2[C@@H](CO)[C@H](C(=O)N(C)C)[C@H]3N2Cc2cncnc2)cc1,·,·,·,-17
Cc1ccc(-c2c(C(=O)N/N=C/c3ccc4c(c3)OCO4)nnn2-c2nonc2N)cc1,-2,-76,76*,13
O=C(Nc1nc2ccc(Br)cc2s1)c1ccco1,-10,-93,93*,2
CC1CCN(S(=O)(=O)c2ccc3ccccc3c2)CC1,·,9,-9,153*
CCC/C(=C1/c2ccccc2C(=O)N1c1ccccc1)c1ccc2c(c1)OCCO2,-2,2,-2,115*
C[C@@H]1CN([C@H](C)CO)C(=O)c2cc(C3=CCCCC3)cnc2O[C@H]1CN(C)Cc1cccnc1,·,·,·,-8
CCOC(=O)c1c(C)[nH]c(C)c1C(=O)COC(=O)C1CC(=O)N(CCc2ccccc2)C1 (configuration not stated),51*,-15,15,5
Oc1ccc(C[C@@H](CN2CCC[C@@H]2CN2C(=S)NC[C@@H]2Cc2ccccc2)N2C[C@H](Cc3ccccc3)N(CCc3ccccc3)C2=S)cc1,14,·,·,8
COc1ccc(S(=O)(=O)Nc2ccc3c(c2)CC(=O)N([C@H](C)CO)C[C@H](C)[C@H](CN(C)Cc2ccc(Oc4ccccc4)cc2)O3)cc1,·,·,·,5
CC(=O)C[C@@H](O)CC(=O)[C@@H]1OC(=O)CCCCC/C=C/Cc2ccccc21,8,17,-17,92*
Oc1ccc(C=NNc2nc3ccccc3s2)c(O)c1,-18,-74,?,117*
Cc1ccc(C)c(Nc2cc(C)nc3ncnn23)c1,6,192*,-192,5
N#CCCN1CCn2c1nc1ccccc12,·,16,-16,-3
CCN(c1ccccc1)S(=O)(=O)c1ccc(Cl)c(NC(=O)CNC(C)c2ccccc2)c1 (configuration not stated),-1,1,-1,-9
CC(NC(=O)N(Cc1ccccc1)Cc1ccc2c(c1)OCO2)(C(F)(F)F)C(F)(F)F,83*,-8,8,5
CC(O)CN(CC(C)O)c1ccc2c(c1)Cc1cc([N+](=O)[O-])ccc1-2 (configuration not stated),·,-89,89*,-4
O=C(C[C@@H]1C[C@@H]2c3cc(NC(=O)C4CCC4)ccc3O[C@@H]2[C@H](CO)O1)NCc1cc(F)ccc1F,·,·,·,-7
CC(C)(C)OC(=O)NCCCCCNC(=O)c1[nH]cnc1C(=O)N[C@@H](Cc1ccccc1)C(=O)OCc1ccccc1,15,-5,5,132*
SMILES,Vif imaging,SR-BI uptake up,SR-BI DiI inh,Statin myotox sup
CCCNC(=O)C(CC)NC(=O)c1ccc(C#N)cc1 (configuration not stated),0,62*,-62,19
C[C@H](CO)N1C[C@H](C)[C@H](CN(C)Cc2ccc3c(c2)OCO3)Oc2ccc(NC(=O)C3CCCCC3)cc2CC1=O,·,·,·,16
CCNC(=O)C[C@H]1CC[C@@H](NC(=O)C2CC2)[C@@H](CO)O1,·,·,·,-13
C=CCCCOc1ccc(C(=O)O)cc1,58*,15,-15,8
Cc1ccc(S(=O)(=O)N2CCN(C(=O)c3n[nH]c(=O)c4ccccc34)CC2)cc1,2,19,-19,6
C[C@H]1CN([C@@H](C)CO)S(=O)(=O)c2ccc(-c3ccc(C(=O)N(C)C)cc3)cc2O[C@H]1CN(C)C(=O)C1CC1,·,·,·,6
CCc1ccc(NC(=O)CN(c2cccc(C)c2)S(C)(=O)=O)cc1,-2,18,-18,100*
COc1ccc(-c2c(-c3ccc(OC)nc3)c3ccccc3n2C)cc1,30,-77,77*,-8
Cc1ccc(NC(=O)Cn2cccc2)c(Br)c1,-1,·,·,3
O=C(N/N=C/C=C/c1ccccc1)c1cnccn1,3,240*,-240,0
COC(=O)c1sc(-c2ccc(Cl)cc2)cc1NC(=O)CSCC(=O)O,51*,-4,4,·
CCc1sc(NC(C)=O)nc1-c1ccccc1,-6,-7,7,0
CO[C@H]1CN(C)C(=O)c2ccc(NC(=O)C3CCOCC3)cc2OC[C@@H](C)N(C)C[C@H]1C,·,·,·,3
Cc1cc(-c2ccccc2)nc(N/N=C/c2ccc(O)cc2)n1,-8,-79,79*,-18
COc1cccc(-c2cn(CC[C@H]3CC[C@H](NC(=O)CN(C)C)[C@@H](CO)O3)nn2)c1,·,·,·,1
CC(C)c1cc(C(=O)Nc2ccc3c(c2)OCO3)no1,2,-2,2,83*
COc1ccc(S(=O)(=O)Nc2cccc3c2O[C@@H](CN(C)CC2CCCCC2)[C@@H](C)CN([C@@H](C)CO)C3=O)cc1,·,·,·,7
Cc1ccccc1NC(=S)c1nc2ccccc2[nH]1,-1,-79,79*,1
O=C(N/N=C/c1cc([N+](=O)[O-])ccc1O)c1ccc2c(c1)OCCO2,-5,-131,131*,22
Cc1noc(C)c1NC(=O)N(C)C[C@@H]1Oc2ccc(NC(=O)NC(C)C)cc2CC(=O)N([C@@H](C)CO)C[C@H]1C,·,·,·,-10
CC(C)CC(=O)Nc1ccc(S(=O)(=O)Nc2nccs2)cc1,-4,65*,-65,15
CCc1nc2c(c(=O)[nH]1)C1(CCCC1)Cc1ccccc1-2,-5,2,-2,-32
COc1ccc(/C=N/NC(=O)C(=O)Nc2ccccn2)cc1OC,0,-3,3,22
COc1ccc(S(=O)(=O)Nc2ccc3c(c2)C(=O)N([C@H](C)CO)C[C@H](C)[C@H](CN(C)S(=O)(=O)c2ccc(F)cc2)OCCCC[C@H](C)O3)cc1,·,·,·,107*
COC(=O)[C@H]1[C@H](CO)[C@H]2Cn3c(cccc3=O)[C@H]2N1CC1CCOCC1,·,·,·,-1
SMILES,Vif imaging,SR-BI uptake up,SR-BI DiI inh,Statin myotox sup
CCN(CCCNC(=O)C1CCC(=O)N1Cc1ccc(C)cc1)c1cccc(C)c1 (configuration not stated),51*,-34,34,3
Nc1nc(-c2ccccc2)c(-c2ccccc2)s1,7,-1,1,-6
CCOc1cccc(/C=N/NC(=S)Nc2cc(S(=O)(=O)N3CCOCC3)ccc2N2CCOCC2)c1O,-8,-94,94*,·
O=C(O)C[C@H]1C[C@H]2c3cc(NC(=O)Nc4ccccc4)ccc3O[C@H]2[C@H](CO)O1,·,·,·,-2
C[C@@H]1CN([C@@H](C)CO)C(=O)c2cc(NC(=O)Nc3ccc4c(c3)OCO4)ccc2O[C@@H]1CN(C)S(C)(=O)=O,·,·,·,-21
Cc1noc(C)c1NC(=O)Nc1ccc2c(c1)C(=O)N([C@H](C)CO)C[C@H](C)[C@H](CN(C)S(=O)(=O)c1cn(C)cn1)O2,·,·,·,-23
